# In article PMC5693322 (Blood, 2017):
# How the values were obtained:
# ACD rats = assay: PG-APS-induced rat model of anemia of chronic disease; type: in vivo
# How it was run: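 Female Lewis rats on standard diet (180 mg iron/kg) were made anemic by intraperitoneal PG-APS. From 2 weeks after PG-APS they received test compound 25 mg/kg or vehicle once daily for 3 days up to 21 days. Hb and RBC were counted on a Vet-ABC analyzer. Serum iron was measured by QuantiChrom kit. Spleen FPN1 was measured by western blot (n = 4). Liver Inhibin BB mRNA was measured by TaqMan RT-PCR on 4 μg of guanidinium-phenol-extracted RNA. Time points were compared by unpaired t test.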
# [1] = system: BMP6-pSMAD1/5/8 in HepG2 cells; assay: BMP6-induced phosphorylation of SMAD1/5/8 in HepG2 cells, western blot; type: cell-based; settings: HepG2, 10 ng/mL BMP6 30 min, cpd added 2 hours before
# How it was run: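 HepG2 cells were grown in EMEM with 10% FCS and 1% penicillin/streptomycin. Test compound was added 2 h before stimulation with BMP6 (10 ng/mL, 30 min). pSMAD1/5/8 was detected by western blot with HRP secondary antibodies, using β-actin as loading control. Results are percent of pSMAD1/5/8 induction normalized to vehicle-treated cells, n = 5, mean ± SEM.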
# patients = settings: clinical studies ref 18, 20; cited from earlier work
# [2] = system: IL-6-pSTAT3 in HepG2 cells; assay: IL-6-induced phosphorylation of STAT3 in HepG2 cells, western blot; type: cell-based; settings: HepG2, 10 ng/mL IL-6 20 min
# How it was run: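 Western blot for pSTAT3 in HepG2 cells (EMEM, 10% FCS, 1% penicillin/streptomycin) after 20 min of 10 ng/mL IL-6, with test compound present. β-actin served as loading control. Values are percent of pSTAT3 induction relative to vehicle-treated cells, n = 2, mean ± SEM.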
# [3] = system: FPN1 protein in RAW 264.7 cells; type: cell-based, murine; settings: RAW 264.7, FeCl3 50 μM 20 h, hepcidin 1 μg/mL + MMB 10 nM-1 μM 6 h
# How it was run: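 RAW 264.7 cells were cultured in DMEM with 10% FCS, 1% penicillin/streptomycin and 2 mM glutamine at 37°C and 5% CO2. FeCl3 (50 μM, 20 h) induced FPN1. Cells then received hepcidin (1 μg/mL) alone or with test compound (10, 100, 500 nM, 1 μM) for another 6 h. Untreated cells were controls. FPN1 was measured by western blot and densitometry, normalized to β-actin, n = 3 per group.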
# healthy rats = assay: MMB treatment of healthy rats; type: in vivo, rat
# ACVR1 (ALK2) = target: T1, ACVR1 (ALK2) (Homo sapiens, UniProt Q04771); assay: SelectScreen LanthaScreen Eu Kinase Binding Assay
# T1 sequence (Q04771 21-509): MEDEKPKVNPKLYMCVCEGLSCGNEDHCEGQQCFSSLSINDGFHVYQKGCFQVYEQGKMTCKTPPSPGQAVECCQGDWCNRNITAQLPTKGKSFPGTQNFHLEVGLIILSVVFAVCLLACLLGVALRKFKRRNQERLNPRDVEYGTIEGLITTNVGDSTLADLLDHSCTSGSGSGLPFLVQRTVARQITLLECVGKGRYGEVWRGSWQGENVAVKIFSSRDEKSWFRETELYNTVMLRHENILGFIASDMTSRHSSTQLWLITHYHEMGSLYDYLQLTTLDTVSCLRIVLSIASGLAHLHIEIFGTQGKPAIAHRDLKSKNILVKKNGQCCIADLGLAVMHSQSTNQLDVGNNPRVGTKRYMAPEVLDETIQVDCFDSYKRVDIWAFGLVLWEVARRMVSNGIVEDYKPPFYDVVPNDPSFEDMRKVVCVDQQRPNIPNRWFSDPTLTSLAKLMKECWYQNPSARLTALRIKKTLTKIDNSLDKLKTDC
# [4] = ACD rats, 25 mg/kg once daily, days 14 and 21, vs vehicle
# [5] = ACD rats, 5, 10 or 25 mg/kg for 3 days, hepatic nuclear extracts
# [6] = ACD rats, 5, 10 or 25 mg/kg once daily for 3 days
# [7] = ACD rats, 5, 10 or 25 mg/kg, 3 weeks, FACS
# [8] = healthy rats, 5, 10 or 25 mg/kg
# [9] = healthy rats, any MMB dose, 3 days
smiles,measurement,setting,value
"N#CCNC(=O)c1ccc(-c2ccnc(Nc3ccc(N4CCOCC4)cc3)n2)cc1 [MMB, momelotinib]",mean corpuscular Hb,"ACD rats; ACD rats, 25 mg/kg once daily",increase
same,mean corpuscular volume,"ACD rats; ACD rats, 25 mg/kg once daily",increase
same,neutrophil count,"ACD rats; ACD rats, 25 mg/kg once daily",reductions
same,white blood cell count,"ACD rats; ACD rats, 25 mg/kg once daily",reductions
same,Hb concentrations,ACD rats; [4],significant increase
same,RBC count,ACD rats; [4],significant increase
same,FPN1 expression in the spleen,"ACD rats; ACD rats, 25 mg/kg, 3 days",increase
same,ferritin protein levels in the spleen,"ACD rats; ACD rats, 25 mg/kg, 3 days",decreased
same,circulating iron concentrations,"ACD rats; ACD rats, 25 mg/kg, up to 21 days",increase
same,Inhibin BB mRNA levels in the liver,"ACD rats; ACD rats, 5, 10 or 25 mg/kg for 3 days",decreased
same,pSMAD1/5/8 in the livers,ACD rats; [5],dose-dependent reduction
same,pSTAT3 in the livers,ACD rats; [5],dose-dependent reduction
same,liver Hamp mRNA expression,ACD rats; [6],reduced
same,serum hepcidin levels,ACD rats; [6],dose-dependent decrease
same,serum iron,ACD rats; [6],dose-dependent increase
same,numbers of mature RBCs in bone marrow,ACD rats; [7],dose-dependent increase
same,numbers of reticulocytes in bone marrow,ACD rats; [7],dose-dependent increase
same,splenic IL-6 cytokine mRNA levels,"ACD rats; ACD rats, 3 days, especially at 25 mg/kg",modulated
same,inhibition of BMP6-pSMAD1/5/8 signaling,[1],inhibited
same,patients who experienced grade 3 or 4 anemia,patients,3%
same,inhibition of IL-6-pSTAT3 signaling,[2],inhibited
same,effect on FPN1 protein expression in presence of hepcidin,[3],no effect
same,erythropoietic / circulating iron effects in healthy rats,healthy rats; [8],did not induce any of these effects
same,pSMAD1/5/8 protein levels,healthy rats; [8],not affected
same,pSTAT3 protein levels,healthy rats; [8],not affected
same,FPN1 protein levels in the spleen,healthy rats; [9],no changes
same,Hamp mRNA expression in the liver,healthy rats; [9],no changes
same,serum iron levels,healthy rats; [9],no changes
same,IC50,ACVR1 (ALK2),8.4 nM
"N#CC[C@H](C1CCCC1)n1cc(-c2ncnc3[nH]ccc23)cn1 [RUX, ruxolitinib, reference compound]",inhibition of BMP6-pSMAD1/5/8 signaling,[1],not BMP6-pSMAD1/5/8
same,patients who experienced grade 3 or 4 anemia,patients,45.2%
same,inhibition of IL-6-pSTAT3 signaling,[2],blocked
same,inhibitory activity in type I BMPR kinase / TGFBR1 binding assays,"ACVR1 (ALK2); ACVR1/ALK2, BMPR1a/ALK3 and TGFBR1/ALK5 assays",no relevant inhibitory activity
